Structures are written as SMILES. Active and inactive are the calls of the source. The rule behind the calls is not given here. A value given as a limit tells only on which side of the number the result lay.

Holding throughout (assay type): functional, cell-based
In test [1] the target is T1, Lysophosphatidic acid receptor 5 (Homo sapiens, UniProt Q9H1C0). As to the kind of experiment: Antagonist activity at human LPA5 receptor expressed in RH7777 cells assessed as inhibition of EC80 concentration of hexadecyl LPA-induced calcium mobilization incubated for 15 mins by FLIPR method relative to hexadecyl LPA.
Test [2] deals with T1, Lysophosphatidic acid receptor 5. The experiment in a line: Antagonist activity at human LPA5 receptor expressed in RH7777 cells assessed as inhibition of EC80 concentration of hexadecyl LPA-induced calcium mobilization incubated for 15 mins by FLIPR method.
For test [3] the target is unchanged. The experiment in a line: Agonist activity at human LPA5 receptor expressed in RH7777 cells assessed as calcium mobilization incubated for 15 mins by FLIPR method. The gist of the method: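 RH7777 cells stably expressing hLPA5, plated 20,000/well in 0.2% FBS medium 18–20 h, loaded 45 min at 37 °C with Calcium 5 dye in HBSS/20 mM HEPES/2.5 mM probenecid pH 7.4. […] Duplicates.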

T1 sequence (Q9H1C0 whole entry): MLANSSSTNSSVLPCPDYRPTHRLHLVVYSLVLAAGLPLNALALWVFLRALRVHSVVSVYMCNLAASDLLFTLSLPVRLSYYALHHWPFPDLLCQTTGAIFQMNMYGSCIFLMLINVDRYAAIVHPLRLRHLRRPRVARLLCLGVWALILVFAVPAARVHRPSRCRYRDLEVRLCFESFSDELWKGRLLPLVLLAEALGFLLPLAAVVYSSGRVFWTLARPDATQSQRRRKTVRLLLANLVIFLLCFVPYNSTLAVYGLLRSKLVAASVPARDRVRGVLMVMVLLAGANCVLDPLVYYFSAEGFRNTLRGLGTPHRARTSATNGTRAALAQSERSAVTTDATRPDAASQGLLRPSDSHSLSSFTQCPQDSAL

Turning to `COc1cc2c(C(=O)N3C4CCCC3CC4)cn(-c3cccc(N(C)C)c3)c(=O)c2cc1OC`, the inhibition in test [1] (filed as antagonist) came out at 103%. Also, in test [2], the IC50 was found to be 0.23 µM. Moreover, the result in test [3] was inactive.

Turning to `CN(C)c1cccc(-n2cc(C(=O)N3CCC(F)CC3)c3ccccc3c2=O)c1`, the IC50 in test [2] was > 10 µM. In addition, the outcome in test [3] was inactive.

As to `COc1cc2c(C(=O)N3CCCCC3)cn(-c3cccc(C(C)C)c3)c(=O)c2cc1OC`, the inhibition in test [1] (filed as antagonist) stood at 105%. Besides, in test [2], the IC50 was determined as 0.063 µM. Moreover, the outcome in test [3] was inactive.

With `COc1cc2c(C(=O)N3CCCCC3C)cn(-c3cccc(N(C)C)c3)c(=O)c2cc1OC` (racemic), in test [1] (filed as antagonist), the inhibition was determined as 98%. Also, the IC50 in test [2] is 0.99 µM. Further, the result in test [3] was inactive.

On to `COc1cc2c(C(=O)NC3CCCC3)cn(-c3cccc(N(C)C)c3)c(=O)c2cc1OC`, for which, in test [2], the half-inhibitory concentration (IC50) is > 10 µM. Further, the result in test [3] was inactive.

With `COc1cc2c(C(=O)N3CCCCC3)cn(-c3ccc4onc(C)c4c3)c(=O)c2cc1OC`, the inhibition in test [1] (filed as antagonist) came out at 56%. Moreover, the IC50 in test [2] is 3.9 µM. Also, the outcome in test [3] was inactive.

For `COc1cc2c(C(=O)N3CCC(C)CC3)cn(-c3cccc(N(C)C)c3)c(=O)c2cc1OC`, the inhibition in test [1] (filed as antagonist) worked out at 105%. Moreover, in test [2], the IC50 stood at 0.16 µM. Further, the result in test [3] was inactive.

Consider `COc1cc2c(=O)n(-c3cccc(N(C)C)c3)cc(C(=O)N3CCC(F)CC3)c2cc1OCc1cccc2ccccc12`, for which, in test [2], the IC50 was > 10 µM. In addition, the result in test [3] was inactive.

Turning to `COc1cc2c(C(=O)Nc3ccccc3)cn(-c3cccc(N(C)C)c3)c(=O)c2cc1OC`, the IC50 in test [2] was > 10 µM. In test [3], the outcome was inactive.

Regarding `COc1cc2c(C(=O)N(C)Cc3ccncc3)cn(-c3cccc(N(C)C)c3)c(=O)c2cc1OC`, the IC50 in test [2] was > 10 µM. Moreover, the outcome in test [3] was inactive.

Take `COc1cc2c(C(=O)N(C)C)cn(-c3cccc(N(C)C)c3)c(=O)c2cc1OC`: the IC50 in test [2] was > 10 µM. Moreover, the outcome in test [3] was inactive.

`COc1cc2c(C(=O)N3CCC(F)CC3)cn(-c3ccc4occc4c3)c(=O)c2cc1OC`: in test [1] (filed as antagonist), the inhibition was determined as 88%. Besides, in test [2], the IC50 was 1.49 µM. Moreover, in test [3], the result was inactive.

For the molecule `COc1cc2c(C(=O)N3CCCC3)cn(-c3cccc(N(C)C)c3)c(=O)c2cc1OC`, the IC50 in test [2] is > 10 µM. The result in test [3] was inactive.

On to `COc1cc2c(C(=O)N3CCC(c4ccc(F)cc4F)CC3)cn(-c3cccc(N(C)C)c3)c(=O)c2cc1OC`, for which, in test [2], the IC50 is > 10 µM. Besides, the outcome in test [3] was inactive.

`CCCCCNC(=O)c1cn(-c2cccc(N(C)C)c2)c(=O)c2cc(OC)c(OC)cc12`: in test [2], the IC50 is > 10 µM. Besides, the result in test [3] was inactive.

As to `COc1cc2c(=O)n(-c3cccc(N(C)C)c3)cc(C(=O)N3CCC(F)CC3)c2cc1OCC(F)(F)F`, the inhibition in test [1] (filed as antagonist) is 74%. For the same molecule, the IC50 in test [2] is 2.5 µM. Also, the outcome in test [3] was inactive.

Consider `COc1cc2c(C(=O)N3CCCCC3)cn(-c3cccc(C(C)(C)C)c3)c(=O)c2cc1OC`, for which the inhibition in test [1] (filed as antagonist) is 107%. For the same molecule, the IC50 in test [2] came out at 0.173 µM. The outcome in test [3] was inactive.

`COc1cc2c(C(=O)N3CCCCC3)cn(-c3ccccn3)c(=O)c2cc1OC`: the IC50 in test [2] is > 10 µM. Moreover, the outcome in test [3] was inactive.

Consider `COc1cc2c(C(=O)N3CCCCC3)cn(-c3cccc(OC(C)C)c3)c(=O)c2cc1OC`, for which the inhibition in test [1] (filed as antagonist) worked out at 100%. Besides, the half-maximal inhibitory concentration (IC50) in test [2] came out at 0.63 µM. For the same molecule, the result in test [3] was inactive.

Regarding `COc1cc2c(C(=O)N3CCC(C(N)=O)CC3)cn(-c3cccc(N(C)C)c3)c(=O)c2cc1OC`, in test [2], the IC50 was > 10 µM. In addition, the result in test [3] was inactive.

Regarding `CCCCCOc1cc2c(C(=O)N3CCC(F)CC3)cn(-c3cccc(N(C)C)c3)c(=O)c2cc1OC`, the inhibition in test [1] (filed as antagonist) amounted to 111%. In test [2], the IC50 turned out to be 0.23 µM. Moreover, in test [3], the result was inactive.

With `COc1cc2c(C(=O)N3CCCCC3)cn(-c3ccc4scc(C)c4c3)c(=O)c2cc1OC`, the inhibition in test [1] (filed as antagonist) amounted to 105%. Also, the IC50 in test [2] came out at 0.032 µM. Also, in test [3], the result was inactive.

As for `COc1cc2c(C(=O)C3CCCCC3)cn(-c3cccc(N(C)C)c3)c(=O)c2cc1OC`, the IC50 in test [2] was > 10 µM. Moreover, in test [3], the outcome was inactive.

For `COc1cc2c(C(=O)N3CCCCC3)cn(-c3ccc4cccc(C)c4c3)c(=O)c2cc1OC`, the inhibition in test [1] (filed as antagonist) stood at 108%. Besides, the IC50 in test [2] was determined as 0.21 µM. Moreover, the result in test [3] was inactive.

For `COc1cc2c(C(=O)N3CCC(C)(C)CC3)cn(-c3cccc(N(C)C)c3)c(=O)c2cc1OC`, the inhibition in test [1] (filed as antagonist) came to 90%. Also, in test [2], the IC50 is 1.1 µM. Also, in test [3], the result was inactive.

In the case of `COc1cc2c(=O)n(-c3cccc(N(C)C)c3)cc(C(=O)N3CCC(F)CC3)c2cc1O`, in test [1] (filed as antagonist), the inhibition amounted to 93%. Moreover, the IC50 in test [2] came out at 1.37 µM. Further, in test [3], the result was inactive.

With `COc1cc2c(C(=O)N3C4CCC3CC4)cn(-c3cccc(N(C)C)c3)c(=O)c2cc1OC`, the IC50 in test [2] is > 10 µM. Further, the outcome in test [3] was inactive.

For the molecule `COc1ccc2c(C(=O)N3CCC(F)CC3)cn(-c3cccc(N(C)C)c3)c(=O)c2c1`, the inhibition in test [1] (filed as antagonist) was found to be 96%. In addition, the half-maximal inhibitory concentration (IC50) in test [2] came to 1.06 µM. For the same molecule, the outcome in test [3] was inactive.

Turning to `COc1cc2c(C(=O)N3CCCCC3)cn(-c3ccncc3)c(=O)c2cc1OC`, the IC50 in test [2] is > 10 µM. In addition, the outcome in test [3] was inactive.

On to `COc1cc2c(C(=O)N3CCCC(C)C3)cn(-c3cccc(N(C)C)c3)c(=O)c2cc1OC` (racemic), for which the inhibition in test [1] (filed as antagonist) worked out at 104%. In addition, the half-inhibitory concentration (IC50) in test [2] turned out to be 0.26 µM. Further, the result in test [3] was inactive.

With `COc1cc2c(C(=O)N(C)OC)cn(-c3cccc(N(C)C)c3)c(=O)c2cc1OC`, in test [1], the inhibition was 33%. The IC50 in test [2] was 0.32 µM. Besides, the result in test [3] was inactive.

In the case of `COc1cc2c(C(=O)N3CCC3)cn(-c3cccc(N(C)C)c3)c(=O)c2cc1OC`, in test [2], the half-maximal inhibitory concentration (IC50) is > 10 µM. The result in test [3] was inactive.

In the case of `COc1cc2c(C(=O)N3CCCCCCC3)cn(-c3cccc(N(C)C)c3)c(=O)c2cc1OC`, the inhibition in test [1] (filed as antagonist) amounted to 109%. In test [2], the 50% inhibitory concentration (IC50) was 0.301 µM. Besides, in test [3], the result was inactive.

Consider `CCCOc1cc2c(C(=O)N3CCC(F)CC3)cn(-c3cccc(N(C)C)c3)c(=O)c2cc1OC`, for which the inhibition in test [1] (filed as antagonist) was 109%. Besides, in test [2], the IC50 came to 0.48 µM. Moreover, the result in test [3] was inactive.

As for `COc1cc2c(C(=O)N3CCC(OC)CC3)cn(-c3cccc(N(C)C)c3)c(=O)c2cc1OC`, the inhibition in test [1] (filed as antagonist) was 89%. In addition, the IC50 in test [2] is 0.64 µM. In test [3], the outcome was inactive.

With `COc1cc2c(=O)n(-c3cccc(N(C)C)c3)cc(C(=O)N3CCC(F)CC3)c2cc1OC(C)C`, the inhibition in test [1] (filed as antagonist) amounted to 96%. For the same molecule, in test [2], the IC50 was determined as 0.369 µM. Further, the outcome in test [3] was inactive.

For `COc1cc2c(=O)n(-c3cccc(N(C)C)c3)cc(C(=O)N3CCC(F)CC3)c2cc1OC1CCCC1`, the inhibition in test [1] (filed as antagonist) stood at 103%. The IC50 in test [2] was 0.89 µM. The outcome in test [3] was inactive.

On to `COc1cc2c(C(=O)N3CCCc4ccccc43)cn(-c3cccc(N(C)C)c3)c(=O)c2cc1OC`, for which the inhibition in test [1] (filed as antagonist) came out at 86%. For the same molecule, the IC50 in test [2] was 4.32 µM. For the same molecule, the outcome in test [3] was inactive.

For the molecule `CC#CC1CCN(C(=O)c2cn(-c3cccc(N(C)C)c3)c(=O)c3cc(OC)c(OC)cc23)CC1`, the inhibition in test [1] (filed as antagonist) turned out to be 91%. For the same molecule, in test [2], the 50% inhibitory concentration (IC50) amounted to 0.091 µM. Moreover, the result in test [3] was inactive.

For the molecule `COc1ccc2c(=O)n(-c3cccc(N(C)C)c3)cc(C(=O)N3CCC(F)CC3)c2c1`, the half-maximal inhibitory concentration (IC50) in test [2] is > 10 µM. In addition, in test [3], the outcome was inactive.

Turning to `COc1cc2c(C(=O)N3CCOCC3)cn(-c3cccc(N(C)C)c3)c(=O)c2cc1OC`, in test [1] (filed as antagonist), the inhibition stood at 71%. Moreover, the IC50 in test [2] is 2.2 µM. The result in test [3] was inactive.

As for `COc1cc2c(C(=O)N3CCCCC3)cn(-c3ccc4occc4c3)c(=O)c2cc1OC`, in test [1] (filed as antagonist), the inhibition is 93%. Moreover, the IC50 in test [2] is 1.1 µM. The outcome in test [3] was inactive.

As for `COc1cc2c(C(=O)N3CCCCC3)cn(-c3cccc(C(=O)N(C)C)c3)c(=O)c2cc1OC`, in test [2], the IC50 is > 10 µM. Also, in test [3], the outcome was inactive.

`COc1cc2c(C(=O)N3CCC(C(F)(F)F)CC3)cn(-c3cccc(N(C)C)c3)c(=O)c2cc1OC`: the inhibition in test [1] (filed as antagonist) is 87%. Moreover, the IC50 in test [2] came out at 1.56 µM. Also, the result in test [3] was inactive.

On to `CCNC(=O)c1cn(-c2cccc(N(C)C)c2)c(=O)c2cc(OC)c(OC)cc12`, for which, in test [2], the IC50 is > 10 µM. For the same molecule, the outcome in test [3] was inactive.

Consider `COc1cc2c(C(=O)N3CCCCC3)cn(-c3cccc(C(N)=O)c3)c(=O)c2cc1OC`, for which the IC50 in test [2] was > 10 µM. Moreover, in test [3], the result was inactive.

In the case of `COc1cc2c(C(=O)N3CCCCC3)cn(-c3ccc4sccc4c3)c(=O)c2cc1OC`, the inhibition in test [1] (filed as antagonist) was 101%. In addition, the IC50 in test [2] turned out to be 0.64 µM. Further, the result in test [3] was inactive.

Turning to `COc1cc2c(=O)n(-c3cccc(N(C)C)c3)cc(C(=O)N3CCC(F)CC3)c2cc1OCc1ccccn1`, the IC50 in test [2] is > 10 µM. Also, the result in test [3] was inactive.

Regarding `COc1cc2c(C(=O)NCc3ccccc3)cn(-c3cccc(N(C)C)c3)c(=O)c2cc1OC`, in test [2], the IC50 is > 10 µM. The outcome in test [3] was inactive.

Take `COc1cc2c(C(=O)N3CCCCC3)cn(-c3cccnc3)c(=O)c2cc1OC`: the IC50 in test [2] is > 10 µM. The outcome in test [3] was inactive.
